Calls of active or inactive are those of the source. No cut-off for these calls is given here.
Key:
Format in all cases: functional
[1] = tested on: HT-29; experiment: Cytotoxicity against human HT-29 cells after 72 hrs by SRB assay
Summary of the method: (§1)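 Cells seeded at 5 × 10³/well and grown 24 h; one plate per line fixed at this point as T_z reference. Exposure to vehicle or compound for a further 72 h. Wash in PBS, fix 15 min in 1% glutaraldehyde, stain 30 min at rt with 0.4% SRB, rinse in 1% acetic acid, extract into 10 mM trizma base, read A490. NCI algorithm; GI50 interpolated from dose curves.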

[2] = tested on: MDA-MB-231; experiment: Cytotoxicity against human MDA-MB-231 cells after 72 hrs by SRB assay; summary of the method: as §1
[3] = tested on: A549; experiment: Cytotoxicity against human A549 cells after 72 hrs by SRB assay; summary of the method: as §1

Row | Structure (SMILES) | GI50 [1] | GI50 [2] | GI50 [3] | GI50 ([2]; MDA-MB-231, 72 h) [µM] | GI50 ([1]; HT-29, 72 h) [µM] | GI50 ([3]; A549, 72 h) [µM]
1 | COn1cc(C2CC(=O)N=C(N)N2)c2cc(Br)c(Br)cc21 (racemic) | inactive | inactive | inactive |  |  | 
2 | NC1=NC(=O)CC(c2c[nH]c3cc(Br)ccc23)N1 (racemic) | inactive | inactive | inactive |  |  | 
3 | Cn1cc(C2CC(=O)N=C(N)N2)c2ccc(Br)cc21 (racemic) | inactive |  | inactive | 2.86 |  | 
4 | Cn1cc(C2CC(=O)N=C(N)N2)c2ccccc21 (racemic) | inactive | inactive | inactive |  |  | 
5 | CC(=O)/N=C1\NCCC(c2cn(C)c3ccc(Br)cc23)N1 (racemic) |  |  |  | 0.94 | 0.31 | 0.43
6 | CC(=O)/N=C1\NCCC(c2cn(C)c3ccccc23)N1 (racemic) |  |  |  | 14.4 | 7.4 | 10.7
7 | Cn1cc(C2CC(=O)N=C(N)N2)c2cc(Br)ccc21 (racemic) | inactive | inactive | inactive |  |  | 
8 | Cn1cc(C2CCN=C(N)N2)c2cc(Br)ccc21 (racemic) |  |  | inactive | 25.7 | 13.7 | 
9 | NC1=NCCC(c2c[nH]c3cc(Br)c(Br)cc23)N1 (racemic) | inactive | inactive | inactive |  |  | 
10 | NC1=NCCC(c2c[nH]c3ccc(Br)cc23)N1 (racemic) [APLICYANIN A] |  |  |  | 0.27 | 0.11 | 0.27
11 | COn1cc(C2CCN=C(N)N2)c2ccccc21 (racemic) | inactive | inactive | inactive |  |  | 
12 | CC(=O)/N=C1\NCCC(c2c[nH]c3ccc(Br)cc23)N1 (racemic) [APLICYANIN B] |  |  |  | 0.98 | 0.33 | 0.51
13 | NC1=NCCC(c2c[nH]c3cc(Br)ccc23)N1 (racemic) |  |  | inactive | 19.1 | 21.1 | 
14 | COn1cc(C2CC(=O)N=C(N)N2)c2ccccc21 (racemic) | inactive | inactive | inactive |  |  | 
15 | CC(=O)/N=C1\NCCC(c2cn(C)c3cc(Br)ccc23)N1 (racemic) |  |  |  | 8.02 | 4.3 | 6.3
16 | CC(=O)/N=C1\NCCC(c2c[nH]c3cc(Br)ccc23)N1 (racemic) |  |  |  | 5.67 | 2.12 | 6.86
17 | Cn1cc(C2CCN=C(N)N2)c2ccc(Br)cc21 (racemic) |  |  |  | 8.79 | 4.56 | 9.11
18 | Cn1cc(C2CCN=C(N)N2)c2ccccc21 (racemic) |  |  |  | 1.71 | 4.29 | 2.67
19 | NC1=NC(=O)CC(c2c[nH]c3ccc(Br)cc23)N1 (racemic) | inactive | inactive | inactive |  |  | 
20 | COn1cc(C2CCN=C(N)N2)c2cc(Br)c(Br)cc21 (racemic) [APLICYANIN E] | inactive |  | inactive | 10.9 |  | 
